Screens from PubChem.
A selection: hits, their analogues and other compounds. The true share with any hit is near 2.9%.
CendR NRP1 mod: modulators of CendR peptide binding to NRP-1, primary screen, biochemical, fluorescence polarization, uHTS | Neuropilin-1 (Homo sapiens), O14786 | FAM-RPARPAR peptide binding to NRP-1 | inhibition, % at 25 µM | hit rate 0.85% among 360,000;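 active = inhibition or corrected inhibition above about 18%, plus a signal ratio from 0.5 to 1.5, limit read from the data, passing the limit was not always enough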
KLK7 zymogen act: proKLK7 zymogen activators, primary screen, biochemical, fluorescence intensity | activation, % at 7 µM | AID 652039, 2013 | hit rate 0.9% among 370,000 | Kallikrein-7 (Homo sapiens), P49862 | purified proKLK7, EDANS-DABCYL substrate fluorescence; 100% is mature enzyme control, 0% vehicle;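 active = activation above the mean of all tested compounds plus 3 SD, computed per campaign excluding outliers beyond control limits, cut at about 13% in these data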
Target sequence (P49862 whole entry, looked up): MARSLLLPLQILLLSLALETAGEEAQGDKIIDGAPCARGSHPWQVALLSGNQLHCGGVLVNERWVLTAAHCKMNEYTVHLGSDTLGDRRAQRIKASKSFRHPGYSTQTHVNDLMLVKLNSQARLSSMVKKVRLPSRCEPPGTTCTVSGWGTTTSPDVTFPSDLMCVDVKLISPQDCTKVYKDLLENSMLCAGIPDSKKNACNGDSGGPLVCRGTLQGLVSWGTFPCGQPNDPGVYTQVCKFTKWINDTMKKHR
DDE Tn6 FP inh: inhibitors of Tn6 peptide binding to fibrin DD(E), primary screen, biochemical, fluorescence polarization, human fibrin, Tn6 probe. Fibrinogen beta chain (Homo sapiens), P02675. Fibrin DD(E) TRITC-Tn6 fluorescence polarization displacement. inhibition, % at 8.3 µM. hit rate 0.21% among 370,000;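 active = inhibition above a per-campaign cutoff: mean of compounds within control limits plus 3 SD, cut at about 15% in these data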;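 note: 0% = median of all compound wells on the plate and 100% = blocking peptide control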
Target sequence (P02675 whole entry, looked up): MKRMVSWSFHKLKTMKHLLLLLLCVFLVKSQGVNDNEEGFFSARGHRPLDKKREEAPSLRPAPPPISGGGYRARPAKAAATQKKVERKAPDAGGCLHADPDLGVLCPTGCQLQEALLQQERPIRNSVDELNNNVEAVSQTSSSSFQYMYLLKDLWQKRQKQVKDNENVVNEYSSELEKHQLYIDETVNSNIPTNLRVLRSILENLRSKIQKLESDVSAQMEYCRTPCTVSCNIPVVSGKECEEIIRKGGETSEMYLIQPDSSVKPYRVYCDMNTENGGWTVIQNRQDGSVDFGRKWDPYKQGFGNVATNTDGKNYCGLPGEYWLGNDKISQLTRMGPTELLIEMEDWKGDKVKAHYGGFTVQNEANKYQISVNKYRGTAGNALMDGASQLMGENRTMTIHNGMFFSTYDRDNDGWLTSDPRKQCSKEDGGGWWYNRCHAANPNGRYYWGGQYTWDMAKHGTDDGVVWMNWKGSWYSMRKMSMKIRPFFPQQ
CRFBP-R2 block: antagonists of CRF-BP/CRF-R2 complex, primary screen, cell-based, HEK293, calcium dye fluorescence, uHTS; hit rate 0.59% among 350,000; CRF-induced calcium fluorescence; inhibition, % at 11.8 µM;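 active = inhibition of the ligand-induced calcium signal above about 50% at the single tested concentration, limit read from the data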
Tn7 DDE FP: inhibitors of Tn7 peptide binding to fibrin DD(E), primary screen, biochemical, fluorescence polarization, human fibrin, Tn7 probe; FP displacement of FITC-Tn7 peptide from fibrin DD(E); 0% = median of compound wells per plate; inhibition, % at 8.3 µM; hit rate 0.13% among 370,000;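 active = inhibition above the mean of compounds falling within the control limits plus 3 SD of them, cut at about 14% in these data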;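 note: 0% = plate median of compound wells and 100% = 10 µM Aha-Tn7 peptide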
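Assay system: Fibrin-DD(E) protein isolated from polymerized human fibrin clots; read-out basis: percent inhibition; medium: Tris/NaCl/CaCl2 buffer, pH 7.8; signal: FP measurement; incubation: 10 min plus 3 h, room temperature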
CRFBP-R2 agonist: agonists of CRF-BP/CRF-R2 complex, primary screen, cell-based, HEK293, calcium dye fluorescence, uHTS; activation, % at 13.2 µM; AID 588473, 2011; calcium dye fluorescence (FLIPR); percent of saturating CRF peptide response; hit rate 0.46% among 350,000; CRF-binding protein / CRF receptor 2 complex (human);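 active = activation of at least 50%, plus an integration ratio under a set limit after plate pattern correction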;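 note: plate controls were neutral control wells without compound for no effect and CRF at EC100 for full effect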
KLK7 act conf: proKLK7 zymogen activators, confirmation, biochemical, fluorescence intensity, triplicate. hit rate 68% among 3,200. shares compounds with KLK7 zymogen act. AID 686949, 2013. activation, % at 7 µM. purified proKLK7, EDANS-DABCYL substrate fluorescence; scaled: vehicle 0, mature enzyme 100;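 active = activation, as change over the incubation, above the mean of all tested compounds plus 3 SD, cut at about 13% in these data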
EDANS-DABCYL int: EDANS-DABCYL substrate optical interference, artefact control for kallikrein-7 zymogen activator project, biochemical, fluorescence intensity, high throughput | shares compounds with KLK7 zymogen act | no enzyme, 4 h; solvent 0%, active enzyme control 100% | activation, % at 7 µM | hit rate 80% among 3,200 | AID 686952, 2013;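 active = activation above the all-compound mean plus 3 SD, ignoring values outside control-based bounds, cut at about 4.8% in these data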;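 note: value is the 4 h activation minus the activation read at time zero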
* marks the source's active call; other numbers are inactive results; / = not tested or not shown.

SMILES	CendR NRP1 mod	KLK7 zymogen act	DDE Tn6 FP inh	CRFBP-R2 block	Tn7 DDE FP	CRFBP-R2 agonist	KLK7 act conf	EDANS-DABCYL int
COc1ccc(C2Nc3ccccc3C(=O)N2Cc2cccnc2)cc1COc1c(C)cccc1C (stereo not drawn)	/	/	-14.5	/	-4.5	/	/	/
CN(C)C(=O)C[C@H]1C[C@@H]2c3cc(NC(=O)NC4CCCC4)ccc3O[C@@H]2[C@@H](CO)O1	/	0.0	2.3	/	-2.4	/	/	/
Cc1cc(N2CCNC[C@H]2C)ccc1N1C[C@@H](C)O[C@@H](C)C1	/	0.7	2.7	/	-6.8	/	/	/
Cc1nn(-c2ccccc2)c2nc(N)c(C(N)=O)cc12	6.9	14.4*	3.6	1.1	6.5	-1.0	15.0*	17.1*
Nc1[nH]c(C(=O)c2ccccc2)c(-c2ccc3ccccc3c2)c1C(=O)NCCc1ccc(Cl)cc1	/	/	-3.9	/	2.6	/	/	/
CN1CCCN(C(=O)C2CCCN(C(=O)c3ccc4c(c3)NC(=O)CS4)C2)CC1 (stereo not drawn)	/	0.1	-3.5	/	-0.9	/	/	/
O=C(CCSc1ccccc1)Nc1nccs1	8.3	0.2	-7.8	-21.3	0.3	-1.3	/	/
Cc1ccc2ccccc2[n+]1CCCS(=O)(=O)[O-]	-0.1	0.5	-4.5	-5.5	-3.5	1.8	/	/
Cc1cc(N2CCN(C)CC2)nc2ccc(NC(=O)c3ccc4c(c3)OCO4)cc12	17.8	19.3*	4.2	14.2	1.9	-0.9	6.8	6.9*
COc1ccc2c(c1)CNC2CS(=O)(=O)NCCc1ccccc1 (stereo not drawn)	/	-1.3	0.8	/	-3.4	/	/	/
COCCN1C=C(C(=O)OC)C(c2ccc(Cl)cc2)C(C(=O)OC)=C1	-1.3	31.4*	1.1	5.6	-2.7	0.4	-71.3	-70.9
CC1(C)Cc2ccccc2-c2nc(NCCCO)[nH]c(=O)c21	-3.6	39.2*	-3.5	-13.8	2.7	-0.3	-0.8	-7.8
COc1ccc(/C=N\NC(=O)CN2CCN(Cc3ccccc3)CC2)cc1OCc1ccccc1	/	0.0	3.6	/	0.5	/	/	/
O=C1Nc2ccc(S(=O)(=O)NCc3ccco3)c3cccc1c23	-2.1	27.8*	1.2	4.2	-7.1	-2.5	39.7*	36.8*
COc1cc(OC)cc(C(=O)Nc2cc(-c3cn4cccnc4n3)ccc2C)c1	7.1	13.6*	4.9	1.3	3.4	-0.7	-92.2	-83.2
O=S(=O)(Nc1cccc(-c2cn3cccnc3n2)c1)c1ccc(Cl)cc1	-2.7	27.8*	3.1	-15.6	-2.7	-2.7	6.3	6.4*
CC(=O)c1cccc(NC(=O)CSc2n[nH]c(=O)n2C2CC2)c1	3.8	51.6*	0.5	13.1	6.2	0.9	-1.2	0.7
CCOC(=O)CC1(C)NC(=O)c2c(C)sc(C(=O)OCC)c2N1 (stereo not drawn)	6.5	13.0*	2.6	-3.6	2.1	-4.2	-15.9	-21.7
O=C(NC1CCCCN(Cc2cccc(C(F)(F)F)c2)C1=O)c1cccc(C(F)(F)F)c1 (stereo not drawn)	/	0.3	1.6	/	3.3	/	/	/
CN1Cc2nnn(CC3CCCCC3)c2-c2ccccc2S1(=O)=O	/	0.5	-3.5	/	-2.9	/	/	/
O=C(O)CCCCCNS(=O)(=O)c1ccc2c3c(cccc13)C(=O)N2	10.0	62.7*	-1.3	11.9	6.7	-0.9	60.9*	69.2*
Cc1oc2c(c(C)cc3oc(=O)c(CC(=O)N[C@H](C(=O)O)C(C)C)c(C)c32)c1C	3.8	15.5*	-5.2	2.9	-4.2	-1.1	5.8	13.4*
C[C@H]1[C@@H](OC(=O)NCc2ccc(Cl)c(Cl)c2)CC[C@@]23CCCN2C(=O)CCC[C@@H]13	/	/	-0.8	/	-1.4	/	/	/
COc1ccc(/C=N/N=C2\CC3CCC2(C)C3(C)C)cc1O (stereo not drawn)	2.1	0.0	-1.6	2.7	4.9	0.6	/	/
COc1cccc2[nH]c3c(N4CCC5(CC4)OCCO5)ncnc3c12	10.6	38.9*	-6.8	-8.5	6.8	-4.2	37.8*	45.3*
SMILES	CendR NRP1 mod	KLK7 zymogen act	DDE Tn6 FP inh	CRFBP-R2 block	Tn7 DDE FP	CRFBP-R2 agonist	KLK7 act conf	EDANS-DABCYL int
CC1(C)CC(=O)c2cc(OCC(=O)N3CCN(c4ccccc4F)CC3)ccc2O1	11.2	9.6	-0.3	-0.1	2.7	-1.1	/	/
O=C(Cc1cccc([N+](=O)[O-])c1)Nc1cccc(C(=O)N2CCOCC2)c1	7.3	0.3	-5.2	1.9	-10.5	-0.9	/	/
CC(/C=N\NC(=O)CSc1nnc(-c2ccc(Br)cc2)n1-c1ccccc1)=C\c1ccco1	/	-1.8	4.7	/	3.2	/	/	/
COC(=O)C1=CN(Cc2ccc(OC)c(OC)c2)C=C(C(=O)OC)C1c1cccc(O)c1	12.3	16.6*	0.6	49.5	-0.8	-2.5	-55.4	-70.0
Oc1[nH]c2ccccc2c1N=Nc1ccc(F)cc1	124.1	97.4*	-1.8	-58.6	-38.3	62.3*	35.7*	55.7*
CCOC(=O)c1cc2c(=O)n3ccccc3nc2n(CC(C)C)c1=NC(=O)c1ccco1	-0.4	29.7*	2.7	2.4	2.1	-1.8	24.1*	25.6*
COc1ccc(-c2cc(C(=O)OCc3ccccn3)c3ccccc3n2)cc1	-7.1	21.6*	-1.0	2.3	0.6	1.6	-18.6	-20.2
O=C(O)COc1ccccc1C=NNC(=O)Cc1cc(=O)[nH][nH]1	/	-0.2	-1.8	/	-4.6	/	/	/
COC(=O)C1=CN(C)C=C(C(=O)OC)C1c1ccccc1Cl	10.9	23.9*	2.5	26.0	-5.0	-0.6	76.1*	77.0*
CCCCCCCCN1C(=O)[C@@H](CC(=O)N2CCN(C(=O)OCC)CC2)C[C@@]2(C(=O)OC)C1=C[C@H](COCc1ccccc1)O[C@@H]2C	/	0.6	1.2	/	-4.9	/	/	/
O=C(COC(=O)c1ccccc1NCCO)NCCc1ccccc1	0.0	19.1*	-8.2	8.0	-4.3	-0.3	15.5*	21.8*
O=C(OCC(=O)N1CCN(C(=O)c2ccco2)CC1)c1ccccc1NCCO	4.3	21.5*	2.9	13.5	5.0	1.8	30.6*	31.3*
CCCCC(NC(=O)COc1cc2c(c3oc(=O)cc(C)c13)CCC(C)(C)O2)C(=O)O (stereo not drawn)	1.1	9.5	-3.8	-1.6	-8.5	1.4	/	/
O=C(O)c1ccccc1NS(=O)(=O)c1ccc2c3c(cccc13)C(=O)N2	-12.2	-0.2	-5.7	2.4	-2.9	0.3	/	/
CS(=O)(=O)NN1C(=O)c2ccccc2NC1c1ccccc1F (stereo not drawn)	-0.9	35.2*	-1.9	29.6	2.2	-0.7	4.1	8.2*
CCC[n+]1c2ccccc2cc2ccccc21	8.5	77.4*	-0.8	-9.3	-9.0	0.6	73.0*	81.2*
Cc1ccc(-n2c(SCC(=O)Nc3ccccc3-c3ccccc3)nnc2-c2cccnc2)cc1	/	0.7	2.1	/	-3.6	/	/	/
